# Legend:
# Cannabinoid receptor 1 = Cannabinoid receptor 1 (Homo sapiens, UniProt P21554); experiment: Displacement of [3H]CP-55940 from human CB1 receptor
# Cannabinoid receptor 2 = Cannabinoid receptor 2 (Homo sapiens, UniProt P34972); experiment: Displacement of [3H]CP-55940 from human CB2 receptor
# Summary of the method: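 HEK cells transfected with human recombinant CB2 used for competition binding against [3H]CP-55,940 (Kd 0.31 nM) at 0.084 nM with increasing test compound concentrations; Ki derived from IC50 via Cheng-Prusoff equation; means of at least three separate experiments run in duplicate.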
# Chain of Cannabinoid receptor 2 (P34972 whole entry): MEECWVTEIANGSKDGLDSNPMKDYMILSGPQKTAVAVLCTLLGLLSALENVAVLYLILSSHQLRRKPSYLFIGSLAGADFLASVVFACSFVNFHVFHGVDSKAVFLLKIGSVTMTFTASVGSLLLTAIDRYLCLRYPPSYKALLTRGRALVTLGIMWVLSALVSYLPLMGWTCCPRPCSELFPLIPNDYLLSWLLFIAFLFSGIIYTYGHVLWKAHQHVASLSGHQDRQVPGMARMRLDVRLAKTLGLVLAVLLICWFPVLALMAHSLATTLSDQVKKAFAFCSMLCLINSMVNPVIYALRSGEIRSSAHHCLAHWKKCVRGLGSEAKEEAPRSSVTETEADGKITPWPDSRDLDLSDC
# Chain of Cannabinoid receptor 1 (P21554 whole entry): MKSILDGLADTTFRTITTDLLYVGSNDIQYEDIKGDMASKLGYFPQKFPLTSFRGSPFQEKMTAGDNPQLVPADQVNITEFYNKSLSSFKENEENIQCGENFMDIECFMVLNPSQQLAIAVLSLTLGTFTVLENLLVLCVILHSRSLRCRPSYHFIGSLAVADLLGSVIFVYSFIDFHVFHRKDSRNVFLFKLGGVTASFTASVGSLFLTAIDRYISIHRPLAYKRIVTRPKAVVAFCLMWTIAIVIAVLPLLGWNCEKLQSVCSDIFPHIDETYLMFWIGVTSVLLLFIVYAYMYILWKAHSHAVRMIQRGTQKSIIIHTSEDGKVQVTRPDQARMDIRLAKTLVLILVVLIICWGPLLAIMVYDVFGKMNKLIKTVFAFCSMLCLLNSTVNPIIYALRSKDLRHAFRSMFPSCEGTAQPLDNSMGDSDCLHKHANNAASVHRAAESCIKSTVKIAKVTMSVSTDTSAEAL
SMILES,Ki (Cannabinoid receptor 1),Ki (Cannabinoid receptor 2)
CCCCCOC(=O)c1cc(O)c(-c2cc(C)cc(C)c2)c(O)c1,2 µM,> 1.1 µM
COC(=O)c1cc(O)c(-c2cc(C)cc(C)c2)c(O)c1,> 10 µM,> 4.5 µM
COc1cc(C(=O)O)cc(OC)c1-c1cc(C)cc(C)c1,> 10 µM,> 10 µM
CCCCCOC(=O)c1cc(O)c(-c2cc(C)cc(C)c2)c(OC)c1,1.4 µM,0.27 µM
CCCCCOC(=O)c1cc(O)c(-c2ccccc2)c(O)c1,> 10 µM,> 4 µM
COc1cc(C(=O)O)cc(O)c1-c1cc(C)cc(C)c1,> 10 µM,> 10 µM
COC(=O)c1cc(O)c(-c2cc(C)cc(C)c2)c(OC)c1,> 10 µM,> 6.4 µM
CCCCOC(=O)c1cc(O)c(-c2cc(C)cc(C)c2)c(O)c1,2.6 µM,> 3.2 µM
CCCCCOC(=O)c1cc(OC)c(-c2cc(C)cc(C)c2)c(OC)c1,> 10 µM,> 10 µM
Cc1cc(C)cc(-c2c(O)cc(C(=O)O)cc2O)c1,> 10 µM,> 10 µM
